# Data: ChEMBL document CHEMBL3091399, “Protease inhibitors from Microcystis aeruginosa bloom material collected from the Dalton Reservoir, Israel” (J Nat Prod, 2013)
# Activity calls are given as the source filed them. The rule behind the calls is not given here. *1 amine or outer side, *2 acyl side, *3 side chain or, on linkers, in order; H or OH if unused. Where a SMILES comes first, the peptide text is derived from it. Bridges are numbered along the chain shown (N, C = ends). [ ]: non-standard residue; d: D form. hTyr = N[C@@H](CCc1ccc(O)cc1)C(=O)O; NMeA = CN[C@@H](C)C(=O)O; CO = O=C([*:1])[*:2]
# What was measured:
# Trypsin [1] = biological target: T1, Trypsin (Homo sapiens, UniProt P07477+P07478+P35030); test: Inhibition of trypsin (unknown origin) using benzoyl-L-arginine-p-nitroanilide hydrochloride as substrate preincubated for 5 mins before substrate addition measured after 30 mins; format: protein assay
# In short: (§1)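 Trypsin stock 1 mg/mL in 0.05 M Tris-HCl/100 mM NaCl/1 mM CaCl2, pH 7.5. Substrate in 1:9 DMSO/Tris buffer. Samples from 1 mg/mL DMSO stocks. Enzyme and sample are preincubated in buffer at 37 °C for 5 min. Substrate is then added and kinetics are read at 405 nm, 37 °C, for 30 min. Percent inhibition is taken against a DMSO vehicle control.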
# Prothrombin [2] = biological target: T2, Prothrombin (Homo sapiens, UniProt P00734); test: Inhibition of thrombin (unknown origin) using z-Gly-Pro-Arg-4MbetaNA-acetate as substrate preincubated at 45.5 uM for 20 mins before substrate addition measured after 20 mins
# In short: (§2)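 Thrombin stock 0.5 mg/mL in 0.2 M Tris-HCl, pH 8. Substrate stock 0.5 mg/mL in water. Test samples from 1 mg/mL DMSO stocks. Enzyme and sample are preincubated in buffer at 25 °C for 20 min. Substrate is then added and kinetics are read at 405 nm, 25 °C, for 20 min. Percent inhibition is taken against a DMSO-only control.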
# Prothrombin [3] = biological target: T2, Prothrombin; test: Inhibition of thrombin (unknown origin) using z-Gly-Pro-Arg-4MbetaNA-acetate as substrate preincubated for 20 mins before substrate addition measured after 20 mins; in short: as §2
# Trypsin [4] = biological target: T1, Trypsin; test: Inhibition of trypsin (unknown origin) using benzoyl-L-arginine-p-nitroanilide hydrochloride as substrate preincubated at 45.5 uM for 5 mins before substrate addition measured after 30 mins; format: protein assay; in short: as §1
SMILES,inhibition (Trypsin [1]),inhibition (Prothrombin [2]),IC50 (Trypsin [1]),inhibition (Trypsin [4]),also measured
CC[C@H](C)[C@@H]1NC(=O)[C@H](Cc2ccccc2)N(C)C(=O)[C@H]([C@@H](C)CC)N2C(=O)[C@H](CC[C@H]2OC)NC(=O)[C@H](CCCNC(=N)N)NC(=O)[C@@H](NC(=O)[C@H](O)COS(=O)(=O)O)[C@@H](C)OC1=O,Active,,,,
N=C(N)NCCCCNC(=O)[C@@H]1C[C@@H]2CC[C@@H](O)C[C@@H]2N1C(=O)[C@H](Cc1ccccc1)NC(=O)[C@H](O)Cc1ccc(O)c(Cl)c1,,inactive,19 µM,,
N=C(N)NCCCCNC(=O)[C@@H]1C[C@@H]2CC[C@@H](O)C[C@@H]2N1C(=O)[C@H](Cc1ccccc1)NC(=O)[C@@H](O)Cc1ccc(O)c(Cl)c1,,,30.8 µM,,IC50 (Prothrombin [3]): 15.5 µM
CC[C@H](C)[C@@H]1NC(=O)[C@H](Cc2ccccc2)N(C)C(=O)[C@H]([C@@H](C)CC)N2C(=O)[C@H](CC[C@H]2O)NC(=O)[C@H](CCCNC(=N)N)NC(=O)[C@@H](NC(=O)[C@H](O)COS(=O)(=O)O)[C@@H](C)OC1=O,Active,,,,
CC[C@H](C)[C@@H]1NC(=O)[C@H](NC(=O)N[C@@H](CCCNC(=N)N)C(=O)O)CCCCNC(=O)[C@H](Cc2ccccc2)NC(=O)[C@H](C)N(C)C(=O)[C@H](CCc2ccc(O)cc2)NC1=O ({Arg-CO}-[dK]I[hTyr][NMeA]F; lactam 1-C),,inactive,,inactive,
C=C(C)C(O)CC/C(C)=C/CN(CCCC(C(=O)[O-])[N+](C)(C)C)C(=N)N (stereo not given),,inactive,,inactive,
NC(=O)[C@@H]1C[C@@H]2CC[C@H](O)C[C@@H]2N1C(=O)[C@@H](Cc1ccc(O)cc1)NC(=O)[C@H](O)Cc1ccc(O)cc1,,inactive,,inactive,
CC[C@H](C)[C@@H]1NC(=O)[C@H](Cc2ccccc2)N(C)C(=O)[C@H]([C@@H](C)CC)N2C(=O)[C@H](CC[C@H]2O)NC(=O)[C@H](CCCNC(=N)N)NC(=O)[C@@H](NC(=O)[C@@H](COS(=O)(=O)O)OS(=O)(=O)O)[C@@H](C)OC1=O,Active,,,,
CC(C)C[C@@H](NC(=O)[C@H](O)Cc1cc(Cl)c(O)c(Cl)c1)C(=O)N1[C@H](C(=O)NCCCCNC(=N)N)C[C@@H]2CC[C@@H](OS(=O)(=O)O)C[C@@H]21,,inactive,7.3 µM,,
NC(=O)[C@@H]1C[C@@H]2CC[C@H](O)C[C@@H]2N1C(=O)[C@@H](Cc1ccccc1)NC(=O)[C@H](O)Cc1ccc(O)cc1,,inactive,,inactive,
CC(C)C[C@@H](NC(=O)[C@H](O)Cc1ccc(O)c(Cl)c1)C(=O)N1[C@H](C(=O)NCCCCNC(=N)N)C[C@@H]2CC[C@@H](OS(=O)(=O)O)C[C@@H]21,,inactive,9.5 µM,,
CC[C@H](C)[C@@H]1NC(=O)[C@H](Cc2ccccc2)N(C)C(=O)[C@H]([C@@H](C)CC)N2C(=O)[C@H](CC[C@H]2OC)NC(=O)[C@H](CCCNC(=N)N)NC(=O)[C@@H](NC(=O)[C@@H](COS(=O)(=O)O)OS(=O)(=O)O)[C@@H](C)OC1=O,Active,,,,
